# Screens as filed in PubChem BioAssay.
# Most compounds without a hit are left out; they make up all but 1.5% or so of the library.
# PKA-R1A activ = activates the PKA-R1A holoenzyme complex; activation, % at 11.4 µM; actives 0.083% (n = 340,000); P00514+P68181; PKA-R1A dissociation, Cy5-IP20 fluorescence polarization; scaled: DMSO 0%, 113 µM cGMP 100%; AID 504707;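 active = percent activation above the mean of all tested compounds plus 3 SD, cut at about 19% in these data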;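 also: higher means more PKAc released from R1A so a rise in polarization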
# Cardio protect = protects H9c2 cardiomyocytes from peroxide injury | H2O2 injury protection, ATPLite, 2 h | protection from H2O2 cell death, % at 20 µM | actives 0.63% (n = 360,000) | AID 588492;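 active = compounds giving at least 50% protection of heart cells from peroxide-induced death in the single-dose screen, raw or plate-pattern-corrected value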;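 also: 0% = DMSO wells with peroxide and 100% = DMSO wells without peroxide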
# Rin1-Abl PPI inh = human Rin1-Abl interaction inhibition; TR-FRET Rin1/Abl binding, biochemical; actives 0.4% (n = 360,000); inhibition, % at 7.35 µM; P00519+Q13671; in the data active = inhibition above about 5%, passing the limit was not always enough
# TbMetRS inhib = Trypanosoma brucei MetRS inhibition; inhibition, % at 11.9 µM; purified T. brucei MetRS, ATP depletion, Kinase-Glo luminescence; actives 0.4% (n = 360,000);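 active = inhibition above a per-plate cutoff of the control wells' mean inhibition plus 3 SD, cut at about 5.5% in these data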;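 also: 0% = DMSO wells median and 100% = median of wells with control inhibitor compound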
#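 Material: parasite MetRS enzyme / Replication: singlicate, one well per compound / Signal: luminescence of leftover ATP / Schedule: 2 h aminoacylation at 25 °C after 15 min preincubation / Medium: HEPES-MgCl2-KCl buffer plus DTT, spermine, BSA, pyrophosphatase / Doses: 11.9 µM single point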
# PKA-R2B act = activators of human PKA-R2B complex. activation, % at 11.4 µM. AID 504700. P22694+P31323. actives 0.079% (n = 340,000). PKA-R2B holoenzyme dissociation, Cy5-IP20 fluorescence polarization; R2B truncated from residue 108, S112A mutant; 0% DMSO only, 100% 113 µM cGMP;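 active = activation above a cutoff set at the mean over all compounds plus 3 SD, cut at about 18% in these data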;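 also: higher means more holoenzyme dissociation and a rise in polarization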
# Target sequence (P31323 whole entry, looked up, other chains not shown, the tested form may be a part): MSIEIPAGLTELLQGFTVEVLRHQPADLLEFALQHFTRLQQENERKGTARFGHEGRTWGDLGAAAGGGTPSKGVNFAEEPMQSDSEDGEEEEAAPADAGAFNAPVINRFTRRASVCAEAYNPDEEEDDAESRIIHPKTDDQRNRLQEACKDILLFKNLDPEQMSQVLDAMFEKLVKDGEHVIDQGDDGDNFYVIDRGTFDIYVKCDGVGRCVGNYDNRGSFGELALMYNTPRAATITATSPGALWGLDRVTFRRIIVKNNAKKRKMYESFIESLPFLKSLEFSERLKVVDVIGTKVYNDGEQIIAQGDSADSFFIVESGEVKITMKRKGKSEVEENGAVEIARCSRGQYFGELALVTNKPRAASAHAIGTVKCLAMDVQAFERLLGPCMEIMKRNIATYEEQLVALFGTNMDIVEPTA
# Numbers without * were called inactive; / = no result shown.
SMILES,PKA-R1A activ,Cardio protect,Rin1-Abl PPI inh,TbMetRS inhib,PKA-R2B act
CCCc1nc2ccccc2c(=O)n1/N=C/c1ccccc1O,-13.6,55.9*,-1.8,-0.7,-0.1
O=C(NCCC(=O)N1CCN(S(=O)(=O)c2ccccc2Cl)CC1)Nc1ccccc1,-7.3,-1.6,0.6,-0.3,0.7
O=C(O)C1Nc2c(O)cc(Cl)c([N+](=O)[O-])c2C2C=CCC12 (stereo unspecified),8.3,10.3,14.3*,0.3,10.7
Cc1sc2nc(SCC(=O)NCc3cccs3)[nH]c(=O)c2c1C,-14.2,17.4,1.3,0.4,-0.1
Oc1c(Br)cc(Br)cc1C=Nc1cccc2ncccc12,-12.4,64.2*,2.3,-0.2,-5.9
O=C(N/N=C/c1cc(Br)ccc1O)c1ccccc1Cl,-0.1,56.3*,-1.1,1.1,-10.4
Brc1ccc(-c2nn3c(-c4ccco4)nnc3s2)o1,-7.0,93.8*,-63.5,0.4,-5.9
COc1cccc2cc(-c3nnc(SCC(=O)Nc4nc(C)cs4)n3C)oc12,-9.3,68.6*,3.3,-0.9,-0.3
COc1ccc2nc3cccc(OC)c3nc2c1,-3.4,58.2*,-3.5,-0.1,-5.0
COc1ccnc(Oc2ccccc2)c1C(=O)N/C=N/OCc1ccc(F)cc1Cl,-2.6,69.2*,2.9,0.0,-1.6
Cc1ccc(N=Cc2cc(Br)cc(Cl)c2O)cc1,1.5,75.5*,-2.3,0.4,-5.0
CCCCCCSc1ccc([C@H]2N[C@@](Cc3ccccc3)(C(=O)OC)[C@H]3C(=O)N(C)C(=O)[C@@H]23)cc1,10.2,77.4*,1.9,-0.4,-7.4
Cc1ccc(C=NNc2nc3c([nH]2)c(=O)n(C)c(=O)n3C)cc1,-3.7,70.4*,1.2,0.1,-8.4
OCC1(Cc2ccccc2F)CCCN(Cc2c(F)ccc(F)c2F)C1 (stereo unspecified),3.8,-0.8,0.7,-1.0,4.7
NS(=O)(=O)c1cccc(NC(=O)COC(=O)Cc2n[nH]c(=O)c3ccccc23)c1,-9.6,52.1*,2.2,-0.4,-0.3
Oc1ccc(-c2nc3ccc4ccccc4c3c3c2CCC3)cc1O,-0.1,88.0*,1.8,-0.6,-5.7
NC(=O)c1ccsc1NC(=O)c1ccc([N+](=O)[O-])o1,-11.7,77.9*,-4.4,-0.4,-14.4
CCN(CC)CCNc1ncnc2c1sc1nc(N3CCOCC3)c3c(c12)CC(C)(C)SC3,-0.7,-11.6,17.5*,-1.1,2.9
Cc1cccc(/N=C/c2c(O)cc(C)oc2=O)n1,-4.5,-5.3,-1.5,-0.1,-16.4
CC1=NN(c2ccccc2)C(=O)C1=Cc1ccccc1,-6.3,0.7,28.9*,1.4,-9.5
CC1CC(C)(C)NC(=S)N1CCC(=O)Nc1ccc2c(c1)OCCO2 (stereo unspecified),-0.9,68.6*,1.1,-0.4,-5.9
C#CCOCCOCCOCCNc1nc(N2CCN(C(=O)CCCCCCCCCCNC(=O)[C@H](CCCCN)n3cc(CCO)nn3)CC2)nc(N2CCN(C(=O)CCCCCCCCCCNC(=O)[C@@H]([C@H](C)O)n3cc(C)nn3)CC2)n1,1.2,7.0,9.6*,-0.3,2.5
CCCCCCCCN1C(=O)[C@H](CC(=O)NCCCN2CCCC2=O)C[C@@]2(C(=O)OC)CC(C)(C)CC=C12,/,/,/,-0.3,/
COc1cc(OC)cc(C(=O)NNC(=O)CCc2nc3ccccc3c(=O)[nH]2)c1,11.9,56.1*,0.7,-0.2,-7.3
C/C(=N\NC(=O)CSCc1ccc([N+](=O)[O-])cc1)c1ccccc1,-5.3,-6.5,-0.3,-0.3,-7.2
SMILES,PKA-R1A activ,Cardio protect,Rin1-Abl PPI inh,TbMetRS inhib,PKA-R2B act
NC1=NS(=O)(=O)NC1c1ccc(F)cc1 (stereo unspecified),1.2,-5.2,-2.6,0.6,1.4
O=C(N/N=C/c1nn(-c2ccccc2)cc1-c1ccccc1)c1ccncc1,-1.5,62.3*,-1.9,0.1,11.6
CN1CCCCCC1C(=O)N1CCC(N2CCC(C(=O)N3CCOCC3)CC2)CC1 (stereo unspecified),-2.8,-1.3,0.6,0.0,3.7
Cc1ccc(OCCSc2nc3ncnc(N)c3[nH]2)cc1,6.2,-8.3,0.1,0.7,0.7
CC1=C(C(=O)Nc2ccccc2C(F)(F)F)C(c2sccc2C)NC(=S)N1 (stereo unspecified),2.4,3.8,3.1,-0.6,4.4
CC(=O)Nc1cccc(-c2ccnc3c2CC(C)(C(=O)Nc2cccc(OC(F)(F)F)c2)O3)c1 (stereo unspecified),/,10.9,2.7,-0.4,/
CCCC1=C(C(=O)OCC)C(c2ccc(O)cc2)n2ncnc2N1 (stereo unspecified),1.6,8.8,-2.6,-0.5,-1.4
CCCCN(CCO)c1ncnc2sc(-c3ccccc3)cc12,1.1,-5.9,-0.1,-2.4,-8.8
Cc1cc(=O)oc2cc(OCC(=O)N3CCN(C(=O)C4COc5ccccc5O4)CC3)c(Cl)cc12 (stereo unspecified),-8.2,57.7*,-2.0,-0.3,4.9
COc1cc(-c2nnc(SCC(=O)c3ccc(C)cc3)o2)cc(OC)c1OC,-1.6,13.9,2.8,-0.9,0.8
CCOC(=O)CNC(=S)n1cnc(N)n1,0.8,8.5,2.0,0.0,-6.5
N#C/C(=C\c1ccc(O)c(O)c1)C(=O)Nc1ccccc1,-9.4,55.4*,4.5,-0.5,1.4
Cc1nn(C)c(Sc2ccccn2)c1[N+](=O)[O-],/,-0.6,-2.0,-1.1,/
N#C/C(=C\c1cccnc1)C(=O)Nc1ccccc1,7.7,4.2,-2.7,0.2,-6.9
CCOC(=O)[C@@H]1[C@H]2COc3cc(OC)ccc3[C@@H]2N2C(=O)N(c3ccccc3)C(=O)[C@@]12C,-1.4,14.7,2.2,-0.1,5.5
CC(=O)c1cccc(NC(=O)C(C)OC(=O)CCc2nc3ccccc3c(=O)[nH]2)c1 (stereo unspecified),6.3,52.2*,-4.8,0.9,9.8
O=C(NN=C1CCCCC1)Nc1ccccc1Cl,-0.5,-0.4,0.2,-0.3,-16.5
COc1ccc(NN=Nc2nc3c([nH]2)c(=O)n(C)c(=O)n3C)cc1,-16.3,3.7,-2.1,-0.5,4.9
COc1ccc(-n2cc(-c3ccccc3)c3c(N4CCOCC4)ncnc32)cc1,-2.8,58.5*,1.5,-0.3,-13.4
CN(C)CCCNc1ccc(-c2n[nH]c(=O)c3ccccc23)cc1[N+](=O)[O-],-2.3,55.1*,-13.6,0.1,-7.9
CSc1ccc(S(=O)(=O)NCc2ccc(Cl)cc2Cl)cc1,-12.8,-21.8,4.7,7.5*,2.7
COc1ccc(-c2ccc3c(c2)S(=O)(=O)c2cccc(C(=O)NC[C@@H]4CCCO4)c2C3=O)cc1OC,5.7,63.2*,-1.8,-0.1,1.5
CC(C)NC(=O)COC(=O)Cn1[nH]c(=O)c2ccccc2c1=O,-9.7,80.2*,1.7,-0.8,-14.3
Cc1nccn1CCCNC(=O)CC1C(=O)NCCN1Cc1ccc(F)cc1Cl (stereo unspecified),-2.1,3.4,-0.7,0.4,2.6
